Measurements taken from ChEMBL document CHEMBL2150887, “Design, Prins-cyclization reaction promoting diastereoselective synthesis of 10 new tetrahydropyran derivatives and in vivo antinociceptive evaluations” (Eur J Med Chem, 2012).
Activity calls are given as the source filed them. The calls are words filed in the database; no cut-off is given here.

What was measured:
[1] = test system: Mus musculus; assay: Antinociceptive activity in Swiss albino mouse assessed as inhibition of acetic-acid induced abdominal writhing at 30 mg/kg, po administered prior to acetic-acid challenge measured after 30 mins relative to untreated-control; assay type: functional; conditions: Abdomen, 0.5 h
Summary of the method: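 Male Albino-Swiss mice (20-24 g), n = 6, were pretreated orally at 30 mg/kg in 5% ethyl acetate vehicle (5 mL/kg). Writhing was induced with 1.2% (v/v) acetic acid i.p. Writhes (abdominal contraction, body stretching, hind-limb extension) were counted for 30 min starting immediately after injection and compared with the control group. ANOVA/Bonferroni, P < 0.05.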

[2] = test system: Mus musculus; assay: Antinociceptive activity in Swiss albino mouse assessed as increase in tail-flick latency at 30 mg/kg, po measured up to 120 mins relative to untreated-control; assay type: functional, organism-based; set-up: dose 30 mg/kg
Summary of the method: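 Male Albino-Swiss mice (20-24 g), n = 6 per group, given 30 mg/kg p.o. as a suspension in 5% ethyl acetate vehicle (5 mL/kg). Tail-flick latency was measured every 20 min: two pre-dose readings were averaged as baseline, then six post-dose readings. Results are expressed as % increase over baseline and as AUC from 20-120 min. ANOVA with Bonferroni test, P < 0.05.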

[3] = test system: Mus musculus; assay: Neurotoxicity in Swiss albino mouse assessed as alteration in motor activity at 30 mg/kg, po administered 60 mins prior to testing measured for 5 mins by rotarod test relative to untreated-control; assay type: toxicity, organism-based; set-up: dose 30 mg/kg, route oral; conditions: in vivo
Summary of the method: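 Mice were trained twice the day before to stay 5 min on a rotarod turning at 10 rev/min. Twenty-four hours later they received 30 mg/kg p.o. or vehicle. Sixty minutes after dosing they were placed on the roller for 5 min, and the number of falls was recorded as the neurological deficit.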

[4] = test system: Mus musculus; assay: Neurotoxicity in Swiss albino mouse assessed as alteration in motor activity at 30 mg/kg, po administered 60 mins prior to testing measured for 5 mins by open field test relative to untreated-control; assay type: toxicity, organism-based; set-up: dose 30 mg/kg, route oral; conditions: in vivo
Summary of the method: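 Male Albino-Swiss mice, n = 6, received 30 mg/kg p.o. or vehicle. Sixty minutes after dosing, each mouse was placed alone in a chamber whose floor was divided into 50 squares of 5 × 5 cm. Squares crossed were counted over 5 min.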

[5] = test system: Mus musculus; assay: Toxicity in Swiss albino mouse assessed as disorientation up to 2000 mg/kg, po measured from 5 hrs post-dose to 14 days relative to untreated-control; assay type: organism-based; set-up: dose 2000 mg/kg, route oral; conditions: in vivo
Summary of the method: (§1)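 Acute toxicity followed WHO and OECD guidelines. Male Albino-Swiss mice received single oral doses increasing up to 2000 mg/kg. Behaviour (disorientation, hyperactivity, piloerection, hyperventilation) was observed from 5 h after dosing and then daily until day 14. LD50 was estimated by nonlinear regression of % deaths against dose.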

[6] = test system: Mus musculus; assay: Toxicity in Swiss albino mouse assessed as hyperactivity up to 2000 mg/kg, po measured from 5 hrs post-dose to 14 days relative to untreated-control; assay type: organism-based; set-up: dose 2000 mg/kg, route oral; conditions: in vivo; summary of the method: as §1
[7] = test system: Mus musculus; assay: Toxicity in Swiss albino mouse assessed as piloerection up to 2000 mg/kg, po measured from 5 hrs post-dose to 14 days relative to untreated-control; assay type: organism-based; set-up: dose 2000 mg/kg, route oral; conditions: in vivo; summary of the method: as §1
[8] = test system: Mus musculus; assay: Toxicity in Swiss albino mouse assessed as hyperventilation up to 2000 mg/kg, po measured from 5 hrs post-dose to 14 days relative to untreated-control; assay type: organism-based; set-up: dose 2000 mg/kg, route oral; conditions: in vivo; summary of the method: as §1
[9] = Toxicity in po dosed Swiss albino mouse; assay type: organism-based; conditions: in vivo
Summary of the method: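 Acute oral toxicity per WHO and OECD guidelines. Male Albino-Swiss mice (20–24 g), 6 per group, held at 20 ± 2 °C on a 12 h light/dark cycle. Given single oral doses rising to 2000 mg/kg, as a suspension in 5% ethyl acetate at 5 mL/kg. Behaviour watched from 5 h after dosing, then daily to day 14. LD50 from nonlinear regression of percent deaths against dose.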

[10] = test system: Mus musculus; assay: Antinociceptive activity in mouse assessed as inhibition of acetic-acid induced abdominal writhing at 50 mg/kg administered 60 mins prior to acetic-acid challenge; assay type: functional; conditions: Abdomen

Structure (SMILES) | inhibition in vivo at 30 mg/kg [1] | Activity [2] | Activity [3] | Activity [4] | Activity [5] | Activity [6] | Activity [7] | Activity [8] | LD50 [9] | inhibition in vivo at 50 mg/kg [10]
CC(C)C(=O)OC[C@H]1C[C@@H](Cl)C[C@@H](c2ccc3ccccc3c2)O1 (relative stereo) | 44.4% | Active | Non-toxic | Non-toxic | Non-toxic | Non-toxic | Non-toxic | Non-toxic | > 2000 mg/kg | –
CC[C@@H]1CCC[C@H](C(=O)O)O1 (racemic) | 14.1% | Active | Non-toxic | Non-toxic | Non-toxic | Non-toxic | Non-toxic | Non-toxic | > 2000 mg/kg | 15%
O=C(O)[C@H]1CCC[C@@H](c2cccc3ccccc23)O1 (relative stereo) | 49% | Active | Non-toxic | Non-toxic | Non-toxic | Non-toxic | Non-toxic | Non-toxic | > 2000 mg/kg | –
OC[C@H]1CCC[C@@H](c2ccc3ccccc3c2)O1 (relative stereo) | 55.7% | Active | Non-toxic | Non-toxic | Non-toxic | Non-toxic | Non-toxic | Non-toxic | > 2000 mg/kg | –
O=C(O)[C@H]1C[C@@H](Cl)C[C@@H](c2cccc3ccccc23)O1 (relative stereo) | 54.4% | inactive | Non-toxic | Non-toxic | Non-toxic | Non-toxic | Non-toxic | Non-toxic | > 2000 mg/kg | –
O=C(O)[C@H]1C[C@@H](Cl)C[C@@H](c2ccc3ccccc3c2)O1 (relative stereo) | 28.1% | Active | Non-toxic | Non-toxic | Non-toxic | Non-toxic | Non-toxic | Non-toxic | > 2000 mg/kg | –
OC[C@H]1C[C@@H](Cl)C[C@@H](c2ccc3ccccc3c2)O1 (relative stereo) | 46.6% | Active | Non-toxic | Non-toxic | Non-toxic | Non-toxic | Non-toxic | Non-toxic | > 2000 mg/kg | –
O=C(O)[C@H]1CCC[C@@H](c2ccc3ccccc3c2)O1 | 43.1% | Active | Non-toxic | Non-toxic | Non-toxic | Non-toxic | Non-toxic | Non-toxic | > 2000 mg/kg | –
OC[C@H]1CCC[C@@H](c2cccc3ccccc23)O1 (relative stereo) | 39.2% | Active | Non-toxic | Non-toxic | Non-toxic | Non-toxic | Non-toxic | Non-toxic | > 2000 mg/kg | –
CC(C)C(=O)OC[C@H]1C[C@@H](Cl)C[C@@H](c2cccc3ccccc23)O1 (relative stereo) | 38.4% | Active | Non-toxic | Non-toxic | Non-toxic | Non-toxic | Non-toxic | Non-toxic | > 2000 mg/kg | –
OC[C@H]1C[C@@H](Cl)C[C@@H](c2cccc3ccccc23)O1 (relative stereo) | 87.5% | Active | Non-toxic | Non-toxic | Non-toxic | Non-toxic | Non-toxic | Non-toxic | > 2000 mg/kg | –
